Consider 40 compounds from PubChem BioAssay.

The structures appear in SMILES notation. Calls of active or inactive are those of the source.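 The calls were made as follows, unless noted: active = potentiation averaged over duplicate wells exceeding buffer-only control mean by more than 3 SD; inactive = the rest.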

Tested on in the first assay: not listed separately
As to the kind of experiment: nonspecific flux increase, KCNQ1-free cells – parental CHO cells, counter-screen for KCNQ1 potentiator project (AID 493006;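 active = duplicate-averaged activation above buffer control mean plus 5 SD of those controls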;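 as to activation: fluorescence ratio of max minus min over baseline after K+ and Tl+ depolarization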). The note with it: parental CHO-K1 cells, FluxOR thallium flux, at 10 µM; active compounds read high. Summed up:
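Material: parental CHO-K1 cells, FluxOR dye-loaded; Also added: Potassium/thallium depolarization pulse; Schedule: overnight 37 °C plating, 90 min dye, 20 min dark compound; Signal: kinetic FluxOR fluorescence, 10 s baseline, 110 s after stimulus.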
(In general: Counterscreens check selectivity or assay interference.)
As for `CCOc1ccc(CN(CCC#N)C(=S)NC(=O)c2ccccc2)cc1`, the activation is 149% (active).
Consider `CCOC(=O)Cc1csc(NC(=S)NC(=O)c2ccccc2Br)n1`, for which the activation is 233% (active).
Consider `Cc1sc2nc[nH]c(=S)c2c1-c1ccccc1`, for which the activation is 289% (active).
For `O=C(O)CCCN1C(=O)C2C3c4ccccc4C(c4ccccc43)[C@@H]2C1=O` (stereo not given in full), the outcome was inactive.
`CN1C=CC=C/C1=C1\SC(=S)N(Cc2ccccc2)C1=O`: the result was inactive.
With `CCN1c2ccccc2-c2nc3ccccc3n2C1c1cccnc1` (stereo not given), the result was inactive.
Take `Cc1sc(N/N=C/c2ccco2)nc1-c1ccccc1`: the outcome was inactive.
Consider `Cc1ccc(OCC(=O)NNC(=S)NC(=O)c2cccs2)c(C)c1`, for which the activation was 195% (active).
As for `COc1cccc(-c2nnc(Nc3nc4c(F)cccc4s3)o2)c1`, the activation is 278% (active).
Turning to `O=C1CC(c2ccccc2)CC(O)=C1C=Nc1ccc(O)cc1` (stereo not given), the outcome was inactive.
Turning to `CCn1ncc(Cl)c1C(=O)NC(=S)Nc1ccccc1Br`, the activation was 272% (active).
On the same count and under the same terms, next, `Oc1c(Cl)cc(Cl)cc1/C=N/c1nccs1`: 174% (active).
As to `CCN(CC)C(=O)c1[nH]cnc1C(=O)NCC(=O)OC(C)(C)C`, the outcome was inactive.
As for `Cc1cc(S(=O)(=O)N2CCOCC2)ccc1OCC(=O)NCc1ccccn1`, the outcome was inactive.
In the case of `Cc1ccc2nc3c(cc(C(=O)NCC4CCCO4)c(=N)n3C3CCCC3)c(=O)n2c1` (stereo not given), the result was inactive.
On the same count and under the same terms, next, `Cc1ccc2nc(C)cc(N/N=C/c3cccnc3)c2c1`: “inactive”; `CC1(C)CC(=O)C2=C(C1)N(c1cccc(Cl)c1)C(=O)NC2(C(F)(F)F)C(F)(F)F`: “inactive”.
Same read-out and setting: next, `Cc1csc(N/N=C/c2ccc([N+](=O)[O-])cc2)n1`: “inactive”; `O=C(COC(=O)C12CC3CC(CC(C3)C1)C2)NCCCc1ccccc1`: “inactive”.
With `O=C(Nc1ccc2[nH]c(=S)sc2c1)c1ccccc1`, the outcome was inactive.
For the compound `CC1CCc2c(sc(NS(=O)(=O)c3ccccc3)c2C(=O)OC(C)C)C1` (stereo not given), the activation was 284% (active).
Take `O=C(O)C1C2CCC(O2)C1C(=O)NCCC1=CCCCC1` (stereo not given): the result was inactive.
The same measure, in the same setting: next, `CCOC(=O)c1cc2c(=O)n3ccccc3nc2n(CCCOC)c1=NC(=O)c1ccncc1`: “inactive”.
With `CCC1CCCCN1C(=S)NC(=O)c1cccs1` (stereo not given), the activation is 470% (active).
For `Cc1cc(N2CCN(C)CC2)nc2ccc(NC(=S)NCCCN3CCc4ccccc4C3)cc12`, the result was inactive.
In the case of `CN(CC(=O)Nc1ccc(F)c(F)c1F)C(=O)CC1OC(=O)c2ccccc21` (stereo not given), the result was inactive.
On to `COc1cc2c(cc1OC)CN(C(=O)COc1ccccc1[N+](=O)[O-])CC2`, for which the result was inactive.
For `OC[C@H]1O[C@H](OC[C@H]2O[C@H](OC[C@H]3O[C@H](O[C@]4(CO)O[C@H](CO)[C@@H](O)[C@@H]4O)[C@H](O)[C@@H](O)[C@@H]3O)[C@H](O)[C@@H](O)[C@H]2O)[C@H](O)[C@@H](O)[C@H]1O`, the result was inactive.
Still for that read-out and setting: next, `COc1ccccc1C(=O)OCC(=O)Nc1ccc(Cl)cn1`: “inactive”; `Cc1ccccc1Cn1c(O)c(N=NC(=S)Nc2ccccc2F)c2ccccc21`: “inactive”; `CC(=O)NC1=C(NC2CCS(=O)(=O)C2)C(=O)c2ccccc2C1=O` (stereo not given): “inactive”.
For the compound `COc1cccc(N=Nc2ccc(O)c3ncccc23)c1`, the activation was 166% (active).
Still for that read-out and setting: next, `Cn1nccc1C(=O)NC(=S)Nc1cc(Cl)cc(Cl)c1`: 141% (active).
Consider `CN(C)c1ccc(-c2nn3c(-c4ccccc4Cl)nnc3s2)cc1`, for which the result was inactive.
Take `CC(=O)c1ccc(OCc2cc(C(=O)N(C)Cc3nc4c(C)cccc4[nH]3)no2)cc1`: the outcome was inactive.
Still for that read-out and setting: next, `COC(=O)c1ccc(N2CCN(S(=O)(=O)c3ccc(Br)cc3)CC2)c([N+](=O)[O-])c1`: “inactive”.
Still for that read-out and setting: next, `Cc1ncc(CN2CCC(CO)(CCc3ccccc3)CC2)s1`: “inactive”.
Take `O=C(c1ccc(-c2ccccc2)cc1)N1CCCC1`: the activation is 188% (active).
As to `Cc1ccc2oc(C(=O)N3CCN(c4cccc(C)n4)CC3)c(C)c2c1`, the outcome was inactive.
As for `C/C(=N\NC(=O)C(=O)Nc1cccc(C(F)(F)F)c1)c1ccc(Cl)s1`, the outcome was inactive.

For another assay, the target named is Potassium voltage-gated channel subfamily KQT member 1 (Homo sapiens) (UniProt P51787). Briefly: enhancement of KCNQ1 channel thallium flux – FluxOR thallium flux, CHO cells, duplicates, confirmation (AID 493007).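 As to outcome: cells depolarized by a potassium plus thallium sulfate stimulus after compound.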 To be noted: KCNQ1 cell line, FluxOR thallium flux fluorescence, at 10 µM; active compounds read high, % of reference activator effect, buffer zero. Summed up: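 System: KCNQ1-expressing CHO cell line; technique: kinetic thallium influx fluorescence with FluxOR dye, 10 s baseline, 110 s post-stimulus; timing: dye 90 min then compound 20 min, both at room temperature; controls: buffer-only wells as 0% and R-L3 activator as 100%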
Potassium voltage-gated channel subfamily KQT member 1 (Homo sapiens), sequence (P51787 whole entry, looked up): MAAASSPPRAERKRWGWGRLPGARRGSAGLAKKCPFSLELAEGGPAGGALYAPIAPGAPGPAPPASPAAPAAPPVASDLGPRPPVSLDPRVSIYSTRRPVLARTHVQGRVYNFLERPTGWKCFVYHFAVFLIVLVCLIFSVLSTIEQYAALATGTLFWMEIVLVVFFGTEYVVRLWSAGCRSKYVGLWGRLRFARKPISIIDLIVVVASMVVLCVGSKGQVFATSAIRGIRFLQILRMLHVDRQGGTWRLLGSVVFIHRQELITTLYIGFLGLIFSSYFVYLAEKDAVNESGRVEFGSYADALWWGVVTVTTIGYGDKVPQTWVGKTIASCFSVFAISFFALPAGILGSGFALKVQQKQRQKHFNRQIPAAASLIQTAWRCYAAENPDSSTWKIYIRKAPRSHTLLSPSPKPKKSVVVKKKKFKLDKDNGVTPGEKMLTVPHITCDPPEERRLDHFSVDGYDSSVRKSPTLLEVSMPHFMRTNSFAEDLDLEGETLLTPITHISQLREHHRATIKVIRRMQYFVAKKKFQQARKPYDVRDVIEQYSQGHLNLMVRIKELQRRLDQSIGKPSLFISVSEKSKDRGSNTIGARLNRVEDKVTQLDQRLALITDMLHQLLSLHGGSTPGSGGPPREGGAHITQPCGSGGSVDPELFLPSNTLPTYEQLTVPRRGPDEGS
Turning to `CCOc1ccc(CN(CCC#N)C(=S)NC(=O)c2ccccc2)cc1`, the potentiation was 47% (active).
Turning to `CCOC(=O)Cc1csc(NC(=S)NC(=O)c2ccccc2Br)n1`, the potentiation was 51% (active).
Still for that read-out and setting: next, `Cc1sc2nc[nH]c(=S)c2c1-c1ccccc1`: 93.5% (active).
Consider `O=C(O)CCCN1C(=O)C2C3c4ccccc4C(c4ccccc43)[C@@H]2C1=O` (stereo not given in full), for which the result was inactive.
In the case of `CN1C=CC=C/C1=C1\SC(=S)N(Cc2ccccc2)C1=O`, the outcome was inactive.
On the same count and under the same terms, next, `CCN1c2ccccc2-c2nc3ccccc3n2C1c1cccnc1` (stereo not given): “inactive”; `Cc1sc(N/N=C/c2ccco2)nc1-c1ccccc1`: “inactive”.
`Cc1ccc(OCC(=O)NNC(=S)NC(=O)c2cccs2)c(C)c1`: the potentiation is 76.5% (active).
Same read-out and setting: next, `COc1cccc(-c2nnc(Nc3nc4c(F)cccc4s3)o2)c1`: 91.5% (active).
As for `O=C1CC(c2ccccc2)CC(O)=C1C=Nc1ccc(O)cc1` (stereo not given), the outcome was inactive.
For `CCn1ncc(Cl)c1C(=O)NC(=S)Nc1ccccc1Br`, the potentiation is 200% (active).
As for `Oc1c(Cl)cc(Cl)cc1/C=N/c1nccs1`, the outcome was inactive.
In the case of `CCN(CC)C(=O)c1[nH]cnc1C(=O)NCC(=O)OC(C)(C)C`, the outcome was inactive.
Still for that read-out and setting: next, `Cc1cc(S(=O)(=O)N2CCOCC2)ccc1OCC(=O)NCc1ccccn1`: “inactive”; `Cc1ccc2nc3c(cc(C(=O)NCC4CCCO4)c(=N)n3C3CCCC3)c(=O)n2c1` (stereo not given): “inactive”.
Take `Cc1ccc2nc(C)cc(N/N=C/c3cccnc3)c2c1`: the result was inactive.
In the case of `CC1(C)CC(=O)C2=C(C1)N(c1cccc(Cl)c1)C(=O)NC2(C(F)(F)F)C(F)(F)F`, the potentiation was 19.5% (active).
Take `Cc1csc(N/N=C/c2ccc([N+](=O)[O-])cc2)n1`: the potentiation is 46% (active).
For `O=C(COC(=O)C12CC3CC(CC(C3)C1)C2)NCCCc1ccccc1`, the result was inactive.
For the compound `O=C(Nc1ccc2[nH]c(=S)sc2c1)c1ccccc1`, the potentiation is 52% (active).
On the same count and under the same terms, next, `CC1CCc2c(sc(NS(=O)(=O)c3ccccc3)c2C(=O)OC(C)C)C1` (stereo not given): 156% (active).
With `O=C(O)C1C2CCC(O2)C1C(=O)NCCC1=CCCCC1` (stereo not given), the result was inactive.
In the case of `CCOC(=O)c1cc2c(=O)n3ccccc3nc2n(CCCOC)c1=NC(=O)c1ccncc1`, the outcome was inactive.
In the case of `CCC1CCCCN1C(=S)NC(=O)c1cccs1` (stereo not given), the potentiation was 216% (active).
In the case of `Cc1cc(N2CCN(C)CC2)nc2ccc(NC(=S)NCCCN3CCc4ccccc4C3)cc12`, the result was inactive.
For the compound `CN(CC(=O)Nc1ccc(F)c(F)c1F)C(=O)CC1OC(=O)c2ccccc21` (stereo not given), the outcome was inactive.
Same read-out and setting: next, `COc1cc2c(cc1OC)CN(C(=O)COc1ccccc1[N+](=O)[O-])CC2`: “inactive”; `OC[C@H]1O[C@H](OC[C@H]2O[C@H](OC[C@H]3O[C@H](O[C@]4(CO)O[C@H](CO)[C@@H](O)[C@@H]4O)[C@H](O)[C@@H](O)[C@@H]3O)[C@H](O)[C@@H](O)[C@H]2O)[C@H](O)[C@@H](O)[C@H]1O`: “inactive”; `COc1ccccc1C(=O)OCC(=O)Nc1ccc(Cl)cn1`: “inactive”.
Consider `Cc1ccccc1Cn1c(O)c(N=NC(=S)Nc2ccccc2F)c2ccccc21`, for which the potentiation is 36% (active).
As for `CC(=O)NC1=C(NC2CCS(=O)(=O)C2)C(=O)c2ccccc2C1=O` (stereo not given), the outcome was inactive.
For the compound `COc1cccc(N=Nc2ccc(O)c3ncccc23)c1`, the potentiation is 44% (active).
Still for that read-out and setting: next, `Cn1nccc1C(=O)NC(=S)Nc1cc(Cl)cc(Cl)c1`: 20.5% (active).
Turning to `CN(C)c1ccc(-c2nn3c(-c4ccccc4Cl)nnc3s2)cc1`, the outcome was inactive.
As to `CC(=O)c1ccc(OCc2cc(C(=O)N(C)Cc3nc4c(C)cccc4[nH]3)no2)cc1`, the potentiation was 18% (active).
`COC(=O)c1ccc(N2CCN(S(=O)(=O)c3ccc(Br)cc3)CC2)c([N+](=O)[O-])c1`: the result was inactive.
On the same count and under the same terms, next, `Cc1ncc(CN2CCC(CO)(CCc3ccccc3)CC2)s1`: “inactive”.
Turning to `O=C(c1ccc(-c2ccccc2)cc1)N1CCCC1`, the potentiation was 217% (active).
For the compound `Cc1ccc2oc(C(=O)N3CCN(c4cccc(C)n4)CC3)c(C)c2c1`, the outcome was inactive.
`C/C(=N\NC(=O)C(=O)Nc1cccc(C(F)(F)F)c1)c1ccc(Cl)s1`: the outcome was inactive.
